Source: ChEMBL document CHEMBL3352165 (Eur J Med Chem, 2014)
Active and inactive are the calls of the source. No cut-off for these calls is given here.

What was measured:
[1] = tested on: BT-474; assay: Induction of cell cycle arrest in human BT474 cells assessed as accumulation at G1 phase at 0.01 uM incubated for 12 hrs by propidium iodide staining based flow cytometry (reference value: 67%); assay type: functional
[2] = cells; conditions: Homo sapiens, Calu-3, 72 h
[3] = biological target: T1, Platelet-derived growth factor receptor beta (Homo sapiens, UniProt P09619); conditions: U-87MG ATCC, 0.001 to 1 uM
T1 sequence (P09619 whole entry): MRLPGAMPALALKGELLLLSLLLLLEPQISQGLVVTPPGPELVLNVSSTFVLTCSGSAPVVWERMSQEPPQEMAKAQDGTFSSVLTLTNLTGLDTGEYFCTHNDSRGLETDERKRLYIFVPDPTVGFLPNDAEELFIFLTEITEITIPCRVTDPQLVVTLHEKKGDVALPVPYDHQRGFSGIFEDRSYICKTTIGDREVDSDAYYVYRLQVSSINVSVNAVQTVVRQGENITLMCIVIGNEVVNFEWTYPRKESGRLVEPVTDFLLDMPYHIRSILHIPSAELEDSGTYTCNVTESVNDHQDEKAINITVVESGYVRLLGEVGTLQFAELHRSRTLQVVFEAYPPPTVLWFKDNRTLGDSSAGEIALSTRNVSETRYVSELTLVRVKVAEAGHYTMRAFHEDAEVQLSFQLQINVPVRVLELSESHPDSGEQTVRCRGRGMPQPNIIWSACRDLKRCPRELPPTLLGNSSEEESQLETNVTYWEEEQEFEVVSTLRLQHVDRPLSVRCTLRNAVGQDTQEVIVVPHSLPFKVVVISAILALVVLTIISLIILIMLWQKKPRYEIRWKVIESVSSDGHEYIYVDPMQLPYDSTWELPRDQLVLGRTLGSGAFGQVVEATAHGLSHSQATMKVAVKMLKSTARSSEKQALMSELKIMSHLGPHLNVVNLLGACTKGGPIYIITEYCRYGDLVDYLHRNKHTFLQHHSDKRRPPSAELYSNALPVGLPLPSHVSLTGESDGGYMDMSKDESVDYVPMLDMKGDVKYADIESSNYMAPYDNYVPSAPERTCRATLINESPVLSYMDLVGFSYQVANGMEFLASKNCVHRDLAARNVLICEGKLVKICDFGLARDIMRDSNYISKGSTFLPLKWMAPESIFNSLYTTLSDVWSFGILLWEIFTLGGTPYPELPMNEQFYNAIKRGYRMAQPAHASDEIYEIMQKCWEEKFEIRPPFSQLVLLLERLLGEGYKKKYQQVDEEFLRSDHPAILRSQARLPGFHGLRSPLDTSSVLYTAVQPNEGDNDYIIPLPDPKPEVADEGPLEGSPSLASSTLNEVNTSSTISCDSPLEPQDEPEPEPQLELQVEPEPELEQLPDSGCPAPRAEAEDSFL

[4] = Mean residence time in Beagle dog at 240 mg/kg, po administered as single dose measured after 0.25 to 24 hrs post dose by LC/MS/MS method; assay type: ADME, organism-based, Canis lupus familiaris; set-up: dose 240 mg/kg, route oral; conditions: in vivo
Summary of the method: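 Single oral gavage of 240 mg/kg to beagle dogs (n = 6). Blood sampled at 0.25–24 h, kept on ice, centrifuged within 1 h (1000 × g, 4 °C, 15 min), plasma stored at −20 °C. Drug quantified by validated LC/MS/MS. AUC0–24 from non-compartmental analysis; Cmax and MRT taken directly from concentration–time data.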

[5] = tested on: BT-474; assay: Induction of cell cycle arrest in human BT474 cells assessed as accumulation at G1 phase at 10 uM incubated for 12 hrs by propidium iodide staining based flow cytometry (reference value: 67%); assay type: functional
[6] = biological target: T2, Epidermal growth factor receptor (Homo sapiens, UniProt P00533); conditions: A-431, 0.001 to 10 uM
T2 sequence (P00533 whole entry): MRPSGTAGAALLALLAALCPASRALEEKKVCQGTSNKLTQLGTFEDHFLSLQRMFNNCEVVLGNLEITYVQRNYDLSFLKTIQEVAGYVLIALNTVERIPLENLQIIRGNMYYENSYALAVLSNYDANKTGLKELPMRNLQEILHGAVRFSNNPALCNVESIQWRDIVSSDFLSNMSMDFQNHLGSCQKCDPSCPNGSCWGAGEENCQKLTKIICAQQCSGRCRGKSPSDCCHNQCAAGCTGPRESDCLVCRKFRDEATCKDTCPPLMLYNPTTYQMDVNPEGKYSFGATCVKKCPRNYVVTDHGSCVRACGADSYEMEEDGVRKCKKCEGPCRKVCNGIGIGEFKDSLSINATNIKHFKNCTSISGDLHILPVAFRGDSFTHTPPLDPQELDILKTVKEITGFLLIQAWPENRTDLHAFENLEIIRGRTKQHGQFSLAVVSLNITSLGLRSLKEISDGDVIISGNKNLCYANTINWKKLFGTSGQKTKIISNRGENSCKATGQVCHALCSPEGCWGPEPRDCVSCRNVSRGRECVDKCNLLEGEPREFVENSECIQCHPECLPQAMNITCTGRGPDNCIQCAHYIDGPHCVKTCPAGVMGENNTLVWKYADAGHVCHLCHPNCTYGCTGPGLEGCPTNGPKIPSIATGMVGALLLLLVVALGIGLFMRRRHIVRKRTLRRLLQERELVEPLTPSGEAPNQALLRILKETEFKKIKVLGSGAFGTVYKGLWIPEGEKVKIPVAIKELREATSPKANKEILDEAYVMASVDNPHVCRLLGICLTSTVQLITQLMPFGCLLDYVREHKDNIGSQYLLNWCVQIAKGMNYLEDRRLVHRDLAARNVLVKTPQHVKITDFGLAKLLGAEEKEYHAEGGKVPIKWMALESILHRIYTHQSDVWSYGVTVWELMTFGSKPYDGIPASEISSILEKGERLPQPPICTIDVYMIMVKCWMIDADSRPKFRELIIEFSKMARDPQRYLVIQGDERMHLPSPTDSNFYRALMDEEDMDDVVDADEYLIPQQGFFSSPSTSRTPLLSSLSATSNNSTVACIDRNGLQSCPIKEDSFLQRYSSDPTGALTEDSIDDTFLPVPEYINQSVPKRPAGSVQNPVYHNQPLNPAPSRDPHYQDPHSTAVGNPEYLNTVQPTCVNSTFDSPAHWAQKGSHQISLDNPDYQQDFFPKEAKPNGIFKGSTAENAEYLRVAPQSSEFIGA

[7] = tested on: BT-474; assay: Induction of cell cycle arrest in human BT474 cells assessed as accumulation at G2/M phase at 0.1 uM incubated for 12 hrs by propidium iodide staining based flow cytometry (reference value: 14%); assay type: functional
[8] = biological target: T2, Epidermal growth factor receptor; conditions: A-431, 0.001 to 1 uM
[9] = Mean residence time in Beagle dog at 240 mg/kg, po dosed for 14 days by LC/MS/MS method; assay type: ADME, organism-based, Canis lupus familiaris; set-up: dose 240 mg/kg, route oral; conditions: in vivo
Summary of the method: (§1)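 Beagle dogs (n = 6) dosed by oral gavage at 240 mg/kg daily for 14 consecutive days. Blood taken predose and at 0.25–24 h on days 1 and 14, plasma stored at −20 °C, analysed by validated LC/MS/MS. Half-life and AUC by model-independent methods; Cmax and MRT read from concentration–time data.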

[10] = tested on: MDA-MB-231; assay: cells; conditions: Homo sapiens, MDA-MB-231, 72 h
[11] = tested on: MDA-MB-453; assay: cells; conditions: Homo sapiens, MDA-MB-453, 72 h
[12] = tested on: BT-474; assay: Induction of cell cycle arrest in human BT474 cells assessed as accumulation at G2/M phase at 0.01 uM incubated for 12 hrs by propidium iodide staining based flow cytometry (reference value: 14%); assay type: functional
[13] = biological target: T1, Platelet-derived growth factor receptor beta; assay: Inhibition of PDGFRbeta (unknown origin) by ELISA method
Summary of the method: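 Phosphotyrosine ELISA with purified kinase (20 ng) and 5 µM ATP in buffer (50 mM HEPES pH 7.4, 20 mM MgCl2, 0.1 mM MnCl2, 0.2 mM Na3VO4, 1 mM DTT), 1 h at 37 °C, DMSO ≤1%. Detection by PY99 antibody, then HRP anti-mouse IgG with o-phenylenediamine, A490. IC50 by Logit from at least three independent tests.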

[14] = biological target: Mast/stem cell growth factor receptor Kit (Homo sapiens, UniProt P10721); assay: Inhibition of c-KIT phosphorylation (unknown origin) expressed in human NCI-H526 cells at 0.001 to 1 uM incubated for 2 hrs by Western blot method; assay type: cell-based
Mast/stem cell growth factor receptor Kit, sequence (P10721 whole entry): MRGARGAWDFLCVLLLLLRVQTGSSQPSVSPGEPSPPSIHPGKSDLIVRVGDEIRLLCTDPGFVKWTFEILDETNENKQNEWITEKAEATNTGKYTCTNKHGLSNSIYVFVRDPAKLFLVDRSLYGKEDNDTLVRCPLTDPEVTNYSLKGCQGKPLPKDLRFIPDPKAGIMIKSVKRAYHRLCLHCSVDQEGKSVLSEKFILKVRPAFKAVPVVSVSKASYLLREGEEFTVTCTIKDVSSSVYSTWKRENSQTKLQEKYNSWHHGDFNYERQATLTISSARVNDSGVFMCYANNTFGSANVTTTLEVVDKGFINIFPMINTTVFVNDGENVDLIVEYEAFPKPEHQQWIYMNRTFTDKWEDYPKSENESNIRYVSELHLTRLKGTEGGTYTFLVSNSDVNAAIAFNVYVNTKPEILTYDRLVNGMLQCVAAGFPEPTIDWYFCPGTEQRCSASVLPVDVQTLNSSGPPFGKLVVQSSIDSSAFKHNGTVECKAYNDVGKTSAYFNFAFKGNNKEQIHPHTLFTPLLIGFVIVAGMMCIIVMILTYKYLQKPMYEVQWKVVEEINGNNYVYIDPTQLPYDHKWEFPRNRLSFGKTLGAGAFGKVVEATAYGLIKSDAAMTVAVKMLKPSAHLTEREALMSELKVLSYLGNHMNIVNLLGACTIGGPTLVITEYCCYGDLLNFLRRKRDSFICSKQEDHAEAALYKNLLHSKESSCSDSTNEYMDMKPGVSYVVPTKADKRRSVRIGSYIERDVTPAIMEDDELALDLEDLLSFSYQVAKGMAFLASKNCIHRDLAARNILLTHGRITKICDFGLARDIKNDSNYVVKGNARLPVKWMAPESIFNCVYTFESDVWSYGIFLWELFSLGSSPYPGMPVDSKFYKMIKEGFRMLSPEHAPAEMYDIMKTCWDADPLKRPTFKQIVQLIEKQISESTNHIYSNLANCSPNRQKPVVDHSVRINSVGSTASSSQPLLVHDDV
Summary of the method: (§2)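 Cells grown to half-confluence and serum-starved 24 h, then treated 2 h at 0.001, 0.01, 0.1 and 1 µM. Afterwards stimulated at 37 °C with 20 ng/ml SCF-1, PDGF-BB or VEGF as appropriate to the receptor. Phosphorylation assessed by western blot.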

[15] = cells; conditions: Homo sapiens, SK-OV-3, 72 h
[16] = AUC (0 to 24 hrs) in Beagle dog at 240 mg/kg, po dosed for 14 days by LC/MS/MS method; assay type: ADME, organism-based, Canis lupus familiaris; set-up: time < 24 hr, dose 240 mg/kg, route oral; conditions: plasma; summary of the method: as §1
[17] = tested on: BT-474; assay: Induction of apoptosis in human BT474 cells at 0.001 uM incubated for 12 hrs by propidium iodide staining based flow cytometry (reference value: 1%); assay type: functional
[18] = Antitumor activity against human Calu3 cells xenografted in BALB/cA mouse assessed as tumor growth inhibition at 200 mg/kg, po; assay type: functional; conditions: Calu-3, read-out: TGI
Summary of the method: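 Female BALB/cA nude mice, 6–7 weeks old, implanted s.c. on midright side with 2×10^6 Calu-3 cells in 0.2 ml PBS. Grouped at 60–150 mm³ tumour volume (6 per treated group, 12 vehicle). Oral dosing in 0.5% CMC with 0.1% Tween-80. Caliper volume = L×W²×0.5; inhibition = (1 − T/C)×100% on relative tumour volume; weight tracked for 21 d.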

[19] = tested on: A-431; assay: Cytotoxicity against human A431 cells assessed as inhibition of cell growth after 72 hrs by sulforhodamine B assay; assay type: functional, cell-based; conditions: A-431, 72 h
Summary of the method: (§3)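 Cells grown in RPMI-1640 with 5% FBS and plated at 5.0×10^4/ml. Next day exposed to 0.5–5000 ng/ml for 3 days. Survival read by sulforhodamine B staining. IC50 taken from growth curves; mean of at least three determinations.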

[20] = tested on: BT-474; assay: Induction of cell cycle arrest in human BT474 cells assessed as accumulation at G2/M phase at 0.001 uM incubated for 12 hrs by propidium iodide staining based flow cytometry (reference value: 14%); assay type: functional
[21] = tested on: BT-474; assay: Induction of cell cycle arrest in human BT474 cells assessed as accumulation at G1 phase at 0.001 uM incubated for 12 hrs by propidium iodide staining based flow cytometry (reference value: 67%); assay type: functional
[22] = tested on: BT-474; assay: Cytotoxicity against human BT474 cells assessed as inhibition of cell growth after 72 hrs by sulforhodamine B assay; assay type: functional, cell-based; conditions: BT-474, 72 h; summary of the method: as §3
[23] = biological target: T2, Epidermal growth factor receptor; conditions: A-431, 0.001 to 1 uM; remark: listed apart in the source
[24] = tested on: BT-474; assay: Induction of apoptosis in human BT474 cells at 0.01 uM incubated for 12 hrs by propidium iodide staining based flow cytometry (reference value: 1%); assay type: functional
[25] = biological target: Vascular endothelial growth factor receptor 2 (Homo sapiens, UniProt P35968); assay: Inhibition of KDR phosphorylation (unknown origin) expressed in human HUVEC at 0.001 to 1 uM incubated for 2 hrs by Western blot method; assay type: cell-based; summary of the method: as §2
Vascular endothelial growth factor receptor 2, sequence (P35968 whole entry): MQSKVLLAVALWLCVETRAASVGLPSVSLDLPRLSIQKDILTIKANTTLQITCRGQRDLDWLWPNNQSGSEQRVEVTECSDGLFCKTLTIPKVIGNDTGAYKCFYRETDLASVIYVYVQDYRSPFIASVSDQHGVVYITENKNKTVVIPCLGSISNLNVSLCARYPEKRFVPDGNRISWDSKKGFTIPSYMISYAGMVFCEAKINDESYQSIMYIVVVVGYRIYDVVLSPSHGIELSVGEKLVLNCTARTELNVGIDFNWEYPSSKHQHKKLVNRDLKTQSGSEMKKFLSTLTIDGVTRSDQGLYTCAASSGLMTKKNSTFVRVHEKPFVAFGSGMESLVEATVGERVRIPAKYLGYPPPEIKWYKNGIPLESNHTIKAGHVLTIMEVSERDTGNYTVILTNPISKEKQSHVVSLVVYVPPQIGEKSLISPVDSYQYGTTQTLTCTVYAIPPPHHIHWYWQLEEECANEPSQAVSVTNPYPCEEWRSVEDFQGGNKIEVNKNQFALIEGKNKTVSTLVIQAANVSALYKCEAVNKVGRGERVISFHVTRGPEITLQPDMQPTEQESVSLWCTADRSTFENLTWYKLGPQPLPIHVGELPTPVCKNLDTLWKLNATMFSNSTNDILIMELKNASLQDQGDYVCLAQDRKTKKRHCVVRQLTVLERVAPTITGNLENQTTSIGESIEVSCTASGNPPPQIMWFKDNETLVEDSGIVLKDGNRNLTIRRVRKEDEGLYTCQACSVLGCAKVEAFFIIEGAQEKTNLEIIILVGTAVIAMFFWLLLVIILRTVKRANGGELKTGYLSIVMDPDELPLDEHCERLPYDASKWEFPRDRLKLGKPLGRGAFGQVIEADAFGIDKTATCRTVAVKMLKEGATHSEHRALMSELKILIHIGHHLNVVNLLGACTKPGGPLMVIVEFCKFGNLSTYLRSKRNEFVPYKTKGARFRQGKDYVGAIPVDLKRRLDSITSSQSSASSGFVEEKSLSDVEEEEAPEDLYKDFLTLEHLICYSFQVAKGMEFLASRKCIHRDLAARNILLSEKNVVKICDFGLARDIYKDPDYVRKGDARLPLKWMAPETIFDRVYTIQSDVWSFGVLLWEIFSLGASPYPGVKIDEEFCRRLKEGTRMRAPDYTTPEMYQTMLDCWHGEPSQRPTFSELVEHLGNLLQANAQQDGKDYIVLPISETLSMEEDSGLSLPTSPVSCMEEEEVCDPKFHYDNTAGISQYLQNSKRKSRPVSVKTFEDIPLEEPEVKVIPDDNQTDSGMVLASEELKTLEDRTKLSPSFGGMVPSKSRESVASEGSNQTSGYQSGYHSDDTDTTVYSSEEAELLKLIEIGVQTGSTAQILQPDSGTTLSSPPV

[26] = tested on: BT-474; assay: Induction of cell cycle arrest in human BT474 cells assessed as accumulation at S phase at 0.1 uM incubated for 12 hrs by propidium iodide staining based flow cytometry (reference value: 19%); assay type: functional
[27] = AUC (0 to infinity) in Beagle dog at 240 mg/kg, po dosed for 14 days by LC/MS/MS method; assay type: ADME, organism-based, Canis lupus familiaris; set-up: time infinity, dose 240 mg/kg, route oral; conditions: plasma; summary of the method: as §1
[28] = tested on: BT-474; assay: Induction of cell cycle arrest in human BT474 cells assessed as accumulation at G2/M phase at 10 uM incubated for 12 hrs by propidium iodide staining based flow cytometry (reference value: 14%); assay type: functional

IC50 [2]: 230 nM
inhibition [3]: inactive
MRT [4]: 6.1 h
inhibition [6]: Dose-dependent effect
inhibition [8]: Dose-dependent effect
MRT [9]: 6.6 h
IC50 [10]: 95300 nM
IC50 [11]: 260 nM
IC50 [13]: > 200000 nM
inhibition [14]: inactive
IC50 [15]: 440 nM
AUC at 24 h [16]: 29800 ng·h/mL
inhibition [23]: Dose-dependent effect
inhibition [25]: inactive
AUC(0-inf) [27]: 30600 ng·h/mL
Structure (SMILES): CN(C)[C@H](CS(C)(=O)=O)c1ccc(-c2ccc3ncnc(Nc4ccc(OCc5cccc(F)c5)c(Cl)c4)c3c2)o1
Activity [1]: 77%
Activity [5]: 80%
Activity [7]: 11%
Activity [12]: 14%
Activity [17]: 1%
inhibition in vivo at 200 mg/kg [18]: 83%
IC50 [19]: 634 nM
Activity [20]: 14%
Activity [21]: 70%
IC50 [22]: 28.8 nM
Activity [24]: 1%
Activity [26]: 5%
Activity [28]: 12%
